Experimental data as given in ChEMBL document CHEMBL1134337, “Behavioral approach to nondyskinetic dopamine antagonists: identification of seroquel” (J Med Chem, 2001).

Key:
Mus musculus [1] = assay: Antagonism of apomorphine induced climbing was determined in female swiss -Webster mice after (ip) administration of 40 mg/kg; assay type: functional
Procedure, shortened: (§1)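 Female Swiss-Webster mice (about 20 g) were fasted about 24 h, then given test compound or vehicle ip or po (N = 20 per group). Vehicle was 0.5% w/w hydroxypropylmethylcellulose with 0.1% w/w Tween 80 in water. After 30 min, mice received apomorphine HCl 1.25 mg/kg sc. At 13 min, each mouse was watched for 1 min; score was mean of highest and lowest rung of 27. Groups were compared with vehicle by Student's t-test.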

Mus musculus [2] = assay: Antagonism of apomorphine induced swimming was determined in female swiss -Wbster mice after (po) administration of 20 mg/kg; assay type: functional
Mus musculus [3] = assay: Antagonism of apomorphine induced climbing was determined in female swiss -Webster mice after (ip) administration of 20 mg/kg; assay type: functional; procedure, shortened: as §1
[4] = Number of animals showing dyskinesias was determined in haloperidol sensitized 3 cebus monkeys after (po) administration of 10 mg/kg; assay type: functional
Procedure, shortened: (§2)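 Adult female and male Cebus monkeys sensitized with oral haloperidol 1 mg/kg once per week until dyskinetic reactions occurred. Test drug given orally (2 mL/kg) in 0.5% w/w hydroxypropylmethylcellulose with 0.1% w/w Tween 80 in distilled water, at least 2 weeks between treatments. Two observers watched continuously for 6-7 h, recording reaction type and severity every 30 min. Score is monkeys with dyskinesias/monkeys tested.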

Mus musculus [5] = assay: Antagonism of apomorphine induced swimming was determined in female swiss -Wbster mice after (po) administration of 40 mg/kg; assay type: functional
Mus musculus [6] = assay: Antagonism of apomorphine induced climbing was determined in female swiss -Webster mice after (ip) administration of 10 mg/kg; assay type: functional; procedure, shortened: as §1
Mus musculus [7] = assay: Antagonism of apomorphine induced swimming was determined in female swiss -Wbster mice after (ip) administration of 10 mg/kg; assay type: functional
Mus musculus [8] = assay: Antagonism of apomorphine induced climbing was determined in female swiss -Webster mice after (ip) administration of 5 mg/kg; assay type: functional; procedure, shortened: as §1
Mus musculus [9] = assay: Antagonism of apomorphine induced swimming was determined in female swiss -Webster mice after (ip) administration of 10 mg/kg; assay type: functional
Mus musculus [10] = assay: Antagonism of apomorphine induced swimming was determined in female swiss -Webster mice after (ip) administration of 2.5 mg/kg; assay type: functional
Mus musculus [11] = assay: Antagonism of apomorphine induced swimming was determined in female swiss -Webster mice after (ip) administration of 40 mg/kg; assay type: functional
D(2) dopamine receptor = D(2) dopamine receptor (Rattus norvegicus, UniProt P61169); assay: Inhibition of spiropiperidone binding at dopamine receptor D2 of rat.
Sequence of D(2) dopamine receptor (P61169 whole entry): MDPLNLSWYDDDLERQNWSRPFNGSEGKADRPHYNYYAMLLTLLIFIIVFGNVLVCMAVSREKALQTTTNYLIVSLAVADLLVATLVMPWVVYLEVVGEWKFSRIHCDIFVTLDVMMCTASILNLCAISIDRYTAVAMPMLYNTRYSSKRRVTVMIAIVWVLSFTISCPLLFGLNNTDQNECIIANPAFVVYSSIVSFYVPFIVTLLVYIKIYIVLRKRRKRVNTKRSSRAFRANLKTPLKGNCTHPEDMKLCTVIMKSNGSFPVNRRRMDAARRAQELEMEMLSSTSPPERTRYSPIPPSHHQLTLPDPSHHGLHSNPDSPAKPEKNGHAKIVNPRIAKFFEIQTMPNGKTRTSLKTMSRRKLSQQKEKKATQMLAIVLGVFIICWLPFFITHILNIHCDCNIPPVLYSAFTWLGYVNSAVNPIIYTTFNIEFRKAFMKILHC

Mus musculus [12] = assay: Antagonism of apomorphine induced swimming was determined in female swiss -Webster mice after (ip) administration of 5 mg/kg; assay type: functional
[13] = Number of animals showing dyskinesias was determined in haloperidol sensitized cebus monkey after (po) administration of 10 mg/kg; assay type: functional; procedure, shortened: as §2
Mus musculus [14] = assay: Antagonism of apomorphine induced swimming was determined in female swiss -Webster mice after (ip) administration of 20 mg/kg; assay type: functional
Mus musculus [15] = assay: Antagonism of apomorphine induced climbing was determined in female swiss -Webster mice after (ip) administration of 2.5 mg/kg; assay type: functional; procedure, shortened: as §1
[16] = Number of animals showing dyskinesias was determined in haloperidol sensitized 5 cebus monkeys after (po) administration of 10 mg/kg; assay type: functional; procedure, shortened: as §2
Mus musculus [17] = assay: Antagonism of apomorphine induced swimming was determined in female swiss -Wbster mice after (ip) administration of 40 mg/kg; assay type: functional
[18] = Number of animals showing dyskinesias was determined in haloperidol sensitized 2 cebus monkeys after (po) administration of 40 mg/kg; assay type: functional; procedure, shortened: as §2
Mus musculus [19] = assay: Antagonism of apomorphine induced climbing was determined in female swiss -Wbster mice after (po) administration of 80 mg/kg; assay type: functional; procedure, shortened: as §1
Mus musculus [20] = assay: Antagonism of apomorphine induced swimming was determined in female swiss -Wbster mice after (ip) administration of 80 mg/kg; assay type: functional
Mus musculus [21] = assay: Antagonism of apomorphine induced swimming was determined in female swiss -Wbster mice after (po) administration of 80 mg/kg; assay type: functional
Mus musculus [22] = assay: Antagonism of apomorphine induced climbing was determined in female swiss -Wbster mice after (ip) administration of 80 mg/kg; assay type: functional; procedure, shortened: as §1
Mus musculus [23] = assay: Antagonism of apomorphine induced climbing was determined in female swiss -Wbster mice after (ip) administration of 20 mg/kg; assay type: functional; procedure, shortened: as §1
Mus musculus [24] = assay: Antagonism of apomorphine induced climbing was determined in female swiss -Wbster mice after (ip) administration of 40 mg/kg; assay type: functional; procedure, shortened: as §1
Mus musculus [25] = assay: Antagonism of apomorphine induced swimming was determined in female swiss -Wbster mice after (ip) administration of 20 mg/kg; assay type: functional
[26] = Number of animals showing dyskinesias was determined in haloperidol sensitized 12 cebus monkeys after (po) administration of 20 mg/kg; assay type: functional
Procedure, shortened: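 Adult male and female Cebus monkeys were sensitized with haloperidol 1 mg/kg po weekly until dyskinesias appeared. Test drug was given po (2 mL/kg) in HPMC/Tween 80 vehicle, with at least 2 weeks between treatments. Two observers watched continuously for 6-7 h, recording reaction type and severity every 30 min. Result is number of monkeys showing dyskinesias over number tested.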

Mus musculus [27] = assay: Antagonism of apomorphine induced climbing was determined in female swiss -Wbster mice after (ip) administration of 10 mg/kg; assay type: functional; procedure, shortened: as §1
Mus musculus [28] = assay: Antagonism of apomorphine induced climbing was determined in female swiss -Webster mice after (i.p.) +SKF525A administration of 20 mg/kg; assay type: functional; settings: route intraperitoneal; procedure, shortened: as §1
Mus musculus [29] = assay: Antagonism of apomorphine induced climbing was determined in female swiss -Webster mice after (p.o.) +SKF525A administration of 20 mg/kg; assay type: functional; settings: route oral; procedure, shortened: as §1
[30] = molecular target: D(2) dopamine receptor (Rattus norvegicus) (UniProt P61169); assay: Binding affinity at dopamine receptor D2 from rat by spiropiperidone displacement.
Sequence of D(2) dopamine receptor (Rattus norvegicus) (P61169 whole entry): as above
Procedure, shortened: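 D2 receptor binding was read as % displacement of spiropiperidone, with test compound at 1000 nM unless stated otherwise. IC50 values used at least five concentrations per compound in triplicate. Each value is the mean of two replicate experiments differing by 5% or less.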

Mus musculus [31] = assay: Antagonism of apomorphine induced climbing was determined in female swiss -Webster mice after (p.o.) +SKF525A administration of 10 mg/kg; assay type: functional; settings: route oral; procedure, shortened: as §1
Mus musculus [32] = assay: Antagonism of apomorphine induced climbing was determined in female swiss -Webster mice after (po) administration of 20 mg/kg; assay type: functional; procedure, shortened: as §1
Mus musculus [33] = assay: Antagonism of apomorphine induced climbing was determined in female swiss -Webster mice after (i.p.) +SKF525A administration of 10 mg/kg; assay type: functional; settings: route intraperitoneal; procedure, shortened: as §1
Mus musculus [34] = assay: Antagonism of apomorphine induced climbing was determined in female swiss -Webster mice after (p.o.) +SKF525A administration of 5 mg/kg; assay type: functional; settings: route oral; procedure, shortened: as §1
Mus musculus [35] = assay: Antagonism of apomorphine induced climbing was determined in female swiss -Webster mice after (i.p.) +SKF525A administration of 2.5 mg/kg; assay type: functional; settings: route intraperitoneal; procedure, shortened: as §1
Mus musculus [36] = assay: Antagonism of apomorphine induced climbing was determined in female swiss -Webster mice after (po) administration of 5 mg/kg; assay type: functional; procedure, shortened: as §1
Mus musculus [37] = assay: Antagonism of apomorphine induced climbing was determined in female swiss -Webster mice after (po) administration of 10 mg/kg; assay type: functional; procedure, shortened: as §1
Mus musculus [38] = assay: Antagonism of apomorphine induced climbing was determined in female swiss -Webster mice after (i.p.) +SKF525A administration of 5 mg/kg; assay type: functional; settings: route intraperitoneal; procedure, shortened: as §1
[39] = Number of animals showing dyskinesias was determined in haloperidol sensitized 2cebus monkeys after (po) administration of 20 mg/kg; assay type: functional; procedure, shortened: as §2
[40] = Number of animals showing dyskinesias was determined in haloperidol sensitized 4 cebus monkeys after (po) administration of 40 mg/kg; assay type: functional; procedure, shortened: as §2
[41] = Number of animals showing dyskinesias was determined in haloperidol sensitized 2 cebus monkeys after (po) administration of 80 mg/kg; assay type: functional; procedure, shortened: as §2
[42] = Number of animals showing dyskinesias was determined in haloperidol sensitized 6 cebus monkeys after (po) administration of 10 mg/kg; assay type: functional; settings: dose 20 mg/kg; in the assay text read “20 mg/kg” for “10 mg/kg”; procedure, shortened: as §2
[43] = Number of animals showing dyskinesias was determined in haloperidol sensitized 3 cebus monkeys after (po) administration of 20 mg/kg; assay type: functional; procedure, shortened: as §2

## OCCN1CCN(C2=Nc3ccccc3Sc3ccccc32)CC1
Mus musculus [1]
  Activity: 1
Mus musculus [2]
  Activity: 18
Mus musculus [3]
  Activity: 6
[4]
  No of monkeys: 2
Mus musculus [5]
  Activity: 28
Mus musculus [6]
  Activity: 24
Mus musculus [7]
  Activity: 3

## COC(CO)CN1CCN(C2=Nc3ccccc3Sc3ccccc32)CC1 (centres undefined)
Mus musculus [8]
  Activity: 19
Mus musculus [9]
  Activity: 6
Mus musculus [1]
  Activity: 1
Mus musculus [3]
  Activity: 2
Mus musculus [10]
  Activity: 0
Mus musculus [11]
  Activity: 32
D(2) dopamine receptor
  IC50: 0.755 µM
Mus musculus [12]
  Activity: 2
[13]
  No of monkeys: 2
Mus musculus [6]
  Activity: 8
Mus musculus [14]
  Activity: 22
Mus musculus [15]
  Activity: 21

## OCCOCCN1CCN(C2=Nc3ccc(F)cc3Sc3ccccc32)CC1
[16]
  No of monkeys: 1
Mus musculus [17]
  Activity: 8
[18]
  No of monkeys: 0
Mus musculus [19]
  Activity: 23
Mus musculus [20]
  Activity: 18
Mus musculus [21]
  Activity: 2
Mus musculus [22]
  Activity: 2
Mus musculus [23]
  Activity: 9
Mus musculus [24]
  Activity: 8
D(2) dopamine receptor
  IC50: 0.56 µM
Mus musculus [25]
  Activity: 1
[26]
  No of monkeys: 3
Mus musculus [7]
  Activity: 1
Mus musculus [27]
  Activity: 14

## CN1CCN(C2=Nc3ccccc3Sc3ccccc32)CC1
Mus musculus [8]
  Activity: 14
Mus musculus [28]
  Activity: 3
Mus musculus [29]
  Activity: 9
[30]
  % displacement of spiropiperidone: 35%
Mus musculus [3]
  Activity: 0
Mus musculus [31]
  Activity: 18
Mus musculus [32]
  Activity: 0
Mus musculus [33]
  Activity: 18
Mus musculus [34]
  Activity: 23
Mus musculus [35]
  Activity: 23
Mus musculus [36]
  Activity: 21
Mus musculus [37]
  Activity: 8
Mus musculus [38]
  Activity: 21
Mus musculus [6]
  Activity: 3
Mus musculus [15]
  Activity: 21

## OCCOCCN1CCN(C2=Nc3cc(F)ccc3Sc3ccccc32)CC1
[30]
  % displacement of spiropiperidone: 34%
[39]
  No of monkeys: 0
[40]
  No of monkeys: 0
[41]
  No of monkeys: 0
Mus musculus [22]
  Activity: 6
Mus musculus [23]
  Activity: 16
Mus musculus [24]
  Activity: 14

## OCCOCCN1CCN(C2=Nc3ccc(O)cc3Sc3ccccc32)CC1
[42]
  No of monkeys: 5
Mus musculus [17]
  Activity: 31
Mus musculus [23]
  Activity: 5
Mus musculus [24]
  Activity: 0
D(2) dopamine receptor
  IC50: 0.166 µM
Mus musculus [25]
  Activity: 17
Mus musculus [7]
  Activity: 5
Mus musculus [27]
  Activity: 27

## OCCOCCN1CCN(C2=Nc3cc(Cl)ccc3Oc3ccccc32)CC1
Mus musculus [2]
  Activity: 2
[30]
  % displacement of spiropiperidone: 54%
[43]
  No of monkeys: 2
Mus musculus [5]
  Activity: 4
Mus musculus [23]
  Activity: 17
Mus musculus [24]
  Activity: 0
